High-throughput results: PubChem, several laboratories
FAS TE block – FAS thioesterase (human) inhibition; recombinant FAS-TE, OMFH fluorogenic substrate, fluorescence endpoint; inhibition, % at 15 µM; hit rate 0.67% among 360,000; AID 602261;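 active means compounds whose normalised, plate-corrected inhibition of enzyme fluorescence in the single-dose primary screen is 50% or more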;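 further: 0% = DMSO with enzyme and 100% = substrate without enzyme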
Target sequence (P49327 whole entry, looked up): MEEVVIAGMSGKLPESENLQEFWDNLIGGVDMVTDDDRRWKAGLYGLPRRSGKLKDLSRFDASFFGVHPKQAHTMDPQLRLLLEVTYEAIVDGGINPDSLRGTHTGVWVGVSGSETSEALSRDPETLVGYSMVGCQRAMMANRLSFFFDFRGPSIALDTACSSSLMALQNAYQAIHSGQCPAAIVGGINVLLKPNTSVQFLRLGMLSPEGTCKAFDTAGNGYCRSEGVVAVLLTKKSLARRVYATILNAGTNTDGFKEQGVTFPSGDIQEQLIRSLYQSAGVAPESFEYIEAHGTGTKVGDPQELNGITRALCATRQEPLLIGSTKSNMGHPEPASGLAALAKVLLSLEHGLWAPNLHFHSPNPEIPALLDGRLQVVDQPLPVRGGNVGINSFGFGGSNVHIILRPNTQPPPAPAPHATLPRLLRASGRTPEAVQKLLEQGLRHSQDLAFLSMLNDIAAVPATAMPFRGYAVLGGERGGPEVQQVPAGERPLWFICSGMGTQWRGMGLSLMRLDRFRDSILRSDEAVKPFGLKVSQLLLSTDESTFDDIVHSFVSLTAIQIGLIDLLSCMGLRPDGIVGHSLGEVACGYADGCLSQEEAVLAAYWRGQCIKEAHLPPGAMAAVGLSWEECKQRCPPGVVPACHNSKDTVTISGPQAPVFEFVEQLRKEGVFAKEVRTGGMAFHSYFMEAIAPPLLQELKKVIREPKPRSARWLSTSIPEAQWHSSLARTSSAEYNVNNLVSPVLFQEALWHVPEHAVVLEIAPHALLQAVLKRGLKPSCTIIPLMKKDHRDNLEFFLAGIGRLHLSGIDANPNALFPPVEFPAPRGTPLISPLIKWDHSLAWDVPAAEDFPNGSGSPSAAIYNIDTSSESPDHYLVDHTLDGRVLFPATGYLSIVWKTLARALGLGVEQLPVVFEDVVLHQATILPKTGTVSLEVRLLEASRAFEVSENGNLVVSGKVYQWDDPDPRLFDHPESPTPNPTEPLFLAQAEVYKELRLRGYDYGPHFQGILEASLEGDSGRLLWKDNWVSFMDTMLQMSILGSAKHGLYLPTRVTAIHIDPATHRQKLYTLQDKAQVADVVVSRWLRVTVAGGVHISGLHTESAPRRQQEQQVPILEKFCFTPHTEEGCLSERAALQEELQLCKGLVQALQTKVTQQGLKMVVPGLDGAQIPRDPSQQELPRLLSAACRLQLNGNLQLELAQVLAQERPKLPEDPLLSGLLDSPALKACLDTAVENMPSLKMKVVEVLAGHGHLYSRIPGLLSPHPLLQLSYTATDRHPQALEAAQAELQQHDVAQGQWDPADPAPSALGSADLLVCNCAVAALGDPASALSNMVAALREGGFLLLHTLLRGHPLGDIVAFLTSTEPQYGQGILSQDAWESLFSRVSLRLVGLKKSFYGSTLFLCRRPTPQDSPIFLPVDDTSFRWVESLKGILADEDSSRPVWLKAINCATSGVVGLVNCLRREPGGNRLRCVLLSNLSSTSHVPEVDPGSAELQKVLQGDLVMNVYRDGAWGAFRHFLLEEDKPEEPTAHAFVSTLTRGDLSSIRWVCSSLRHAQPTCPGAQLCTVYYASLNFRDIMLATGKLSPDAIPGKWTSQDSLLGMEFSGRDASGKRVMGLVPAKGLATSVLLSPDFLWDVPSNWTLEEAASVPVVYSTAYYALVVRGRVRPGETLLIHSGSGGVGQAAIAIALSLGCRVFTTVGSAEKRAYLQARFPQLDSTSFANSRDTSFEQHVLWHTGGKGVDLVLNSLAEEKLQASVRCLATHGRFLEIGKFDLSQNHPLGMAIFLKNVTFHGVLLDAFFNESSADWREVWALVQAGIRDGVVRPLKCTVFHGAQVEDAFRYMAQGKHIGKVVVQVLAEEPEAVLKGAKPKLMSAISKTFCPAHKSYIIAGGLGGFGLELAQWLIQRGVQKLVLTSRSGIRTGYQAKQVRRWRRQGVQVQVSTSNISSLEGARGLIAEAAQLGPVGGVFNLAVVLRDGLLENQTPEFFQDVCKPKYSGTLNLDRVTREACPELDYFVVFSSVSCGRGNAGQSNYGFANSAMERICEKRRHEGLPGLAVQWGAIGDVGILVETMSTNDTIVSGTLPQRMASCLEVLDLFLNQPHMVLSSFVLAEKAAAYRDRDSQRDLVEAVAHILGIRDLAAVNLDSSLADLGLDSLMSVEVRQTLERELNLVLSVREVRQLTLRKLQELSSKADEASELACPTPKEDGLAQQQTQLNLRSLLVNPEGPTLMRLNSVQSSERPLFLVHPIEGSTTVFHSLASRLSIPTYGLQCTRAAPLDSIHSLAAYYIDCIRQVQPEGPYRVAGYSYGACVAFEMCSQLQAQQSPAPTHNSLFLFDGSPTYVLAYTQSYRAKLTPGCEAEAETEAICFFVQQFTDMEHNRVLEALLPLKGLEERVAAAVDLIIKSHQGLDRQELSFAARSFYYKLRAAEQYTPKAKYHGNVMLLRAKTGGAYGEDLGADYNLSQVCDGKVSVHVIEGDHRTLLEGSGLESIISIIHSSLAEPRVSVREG
NR3A LBD binder – modulators (binders) of human NR3A ligand-binding domain; NR3A LBD differential scanning fluorimetry, Tm shift; 0% = protein alone, 100% = glycine-bound protein; Tm shift relative to glycine control, % at 25 µM; hit rate 2.5% among 340,000;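 active means melting temperature shift of at least 10% of the positive control shift, at one fixed dose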
H9c2 protect – protects H9c2 cardiomyocytes from peroxide injury | hit rate 0.63% among 360,000 | H2O2 injury protection, ATPLite, 2 h | protection from H2O2 cell death, % at 20 µM;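 active means compounds giving at least 50% protection of heart cells from peroxide-induced death in the single-dose screen, raw or plate-pattern-corrected value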;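 further: 0% = DMSO wells with peroxide and 100% = DMSO wells without peroxide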
Arrestin-AP2 inh – inhibitors of human beta-arrestin and AP2 interaction; hit rate 0.31% among 340,000; AID 504490; inhibition, % at 10 µM; FITC-arrestin peptide / GST-AP2 beads, flow cytometry; AP2 beta2 appendage carries R879A mutation;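 active means inhibition above a set limit, near 3 SD of compounds lacking own fluorescence, cut at about 54% in these data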;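 further: plate controls were DMSO wells for no effect and 5 µM unlabelled arrestin peptide for full effect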
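Assay system: GST-AP2 R879A bound to glutathione beads, E. coli-expressed; Medium: PBS with 0.05% Tween 20 and 0.1% BSA; Also added: fluorescein-tagged arrestin peptide at 50 nM final; Timing: 12 min plus 1 h, RT; Measured by: flow cytometry, FL1 (488/535 nm); Evaluation: percent drop in bead-associated FITC signal.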
SENP1 inh – blocks the human SENP1 SUMO protease catalytic domain; recombinant SENP1 catalytic domain, CyPet-SUMO1-YPet FRET cleavage; inhibition, % at 10 µM; hit rate 0.21% among 360,000; Q9P0U3;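 active means inhibition at least 30% at 10 µM, raw YFP signal under a set limit, fluorescence ratio 0.5 to 1.5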;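 further: 0% = enzyme with DMSO and 100% = no enzyme wells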
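Controls: no-enzyme wells low, DMSO-plus-enzyme wells high control. Test system: human recombinant His6-tagged SENP1 catalytic domain enzyme. Reagent: SFCypet-SUMO1-SFYpet FRET protein substrate, 25 nM final. Doses: one dose per compound, 10 µM, 0.5% DMSO. Detection: FRET, CFP and YFP emission. Timing: 50 min reaction at room temperature.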
hiPSC survival – enhancers of human iPSC single-cell survival; hiPSC single-cell survival, ATPlite luminescence; 100% = ROCK inhibitor wells, 0% = DMSO; survival enhancement, % at 20 µM; hit rate 0.044% among 360,000; AID 602274; in the data active means survival enhancement above about 18%;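 further: cells exposed to compounds for 16 hours before the ATP read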
Arr-AP2 CP1 – human beta-arrestin and AP2 interaction inhibition, cherry pick; hit rate 2% among 1,300; inhibition, % at 10 µM; GST-AP2 beads, FITC arrestin peptide binding, flow cytometry; GST-fused beta2-adaptin appendage, R879A mutant; AID 504908; shares compounds with Arrestin-AP2 inh;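 active means inhibition above a set limit, roughly 3 SD of non-fluorescent compound noise, cut at about 38% in these data; inactive means inhibition at or below that limit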;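 further: loss of bead fluorescence from 50 nM FITC arrestin peptide bound to appendage; 0% = negative control wells and 100% = excess unlabelled arrestin peptide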
GST GSH counter – GST-GSH bead binding interference, counter-screen; GST-fluorescein binding to GSH beads, fluorescence; shares compounds with Arrestin-AP2 inh; inhibition, % at 10 µM; hit rate 2% among 1,300; AID 588338;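 active means inhibition above 50%, about 3 SD of the inhibition seen with non-fluorescent compounds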;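 further: fluorescein maleimide labelled GST captured on 4 micron glutathione beads; higher means more loss of bead fluorescence from quenching or blocked binding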
The depositor's hits bear a star; . = no result shown. Only some compounds are listed: those with a hit (about 4% of all), similar ones and a draw of the others.

SMILES	FAS TE block	NR3A LBD binder	H9c2 protect	Arrestin-AP2 inh	SENP1 inh	hiPSC survival	Arr-AP2 CP1	GST GSH counter
NC(=O)CSc1nc2c(c(=O)n1-c1ccccc1)C1(CCCCC1)Cc1ccccc1-2	26.6	-18.3	-3.7	62.7*	3.1	-1.0	-9.9	-5.5
Nc1c2c(nc3ccccc13)N(C1CCCCC1)CC2	-5.0	0.7	-16.3	3.3	1.3	-2.1	.	.
Cc1c(C(=O)NC(C)c2ccccn2)oc2c(Cl)cccc12 (centres undefined)	-0.6	-1.6	-1.3	73.7*	-1.4	0.0	-10.8	-9.9
COc1cccc(CN(C)C[C@@H]2OCc3cnnn3CCCC(=O)N([C@@H](C)CO)C[C@H]2C)c1	-6.8	.	-1.3	.	0.1	0.9	.	.
COc1ccc(-c2cc(C(=O)OC(C)C(=O)Nc3c(C)n(C)n(-c4ccccc4)c3=O)c3ccccc3n2)cc1 (centres undefined)	-7.4	-2.8	2.7	9.5	-5.0	2.0	.	.
COc1cc(/C=N/NC(=O)c2cccnc2)ccc1OCC(=O)Nc1ccc(C)cc1	-6.3	-23.3	19.2	91.0*	1.6	0.4	1.1	-5.4
CCOc1ccc(-n2c(=S)sc3c(=O)n(-c4ccccc4)c(SCC(=O)O)nc32)cc1	-3.3	-1.1	1.8	-12.5	-0.8	-0.4	.	.
COc1ccc(NS(=O)(=O)c2cccc(C(=O)NCC(c3ccco3)N3CCCCC3)c2)cc1 (centres undefined)	0.7	3.4	2.4	59.3*	-2.0	0.0	27.2	-4.1
CCOC(=O)c1c(NC(C)=O)sc2c(O)c(CN3CCN(CC)CC3)ccc12	-2.0	.	14.9	63.8*	-0.1	1.2	14.5	1.6
CCC(C)NC(=O)c1ccc2c(c1)N(Cc1ccccc1)C(=O)CS2 (centres undefined)	4.9	-1.5	3.4	55.5*	3.7	-0.3	-1.8	-4.8
COc1ccc(OC)c(C(=O)c2ccc(C(=O)Nc3ccc4ccccc4c3)cc2)c1	25.5	5.0	-6.0	11.1	3.6	4.1	.	.
CCc1nc2ccc(C(=O)Nc3cccc(OCC(=O)N(C)C)c3)cn2c1N(C=O)Cc1ccc(OC)cc1	-4.4	.	-3.3	.	-4.9	2.9	.	.
CC(C)n1c(=O)c2ccccc2n1S(C)(=O)=O	-9.0	.	.	.	0.8	0.5	.	.
Cc1ccc(SCC(=O)OCC(=O)NCCNC(=O)COC(=O)CSc2ccc(C)c(C)c2)cc1C	-1.8	-6.5	6.1	68.1*	2.0	0.4	-3.6	-1.6
COCCNC(=O)c1cccc(S(=O)(=O)N2CC3(C)CC2CC(C)(C)C3)c1 (centres undefined)	-8.0	1.9	0.4	62.6*	1.9	-0.3	-2.2	1.1
O=C(NNC1=NS(=O)(=O)c2ccccc21)c1ccc(Cl)cc1	-5.3	2.1	-20.2	57.6*	2.0	-2.8	-11.1	-0.3
COC(=O)C(C(=O)OC)c1ccccc1CNS(=O)(=O)c1ccc(C)cc1	.	.	.	.	0.3	.	.	.
COC1c2ccccc2C(=O)N1Cc1ccc(F)cc1 (centres undefined)	-6.0	-1.2	2.1	61.3*	-0.1	0.4	8.4	-10.5
CCOCc1cc(CN2CCC(n3nccc3NC(=O)C3CC3)CC2)ccc1OC	-4.8	1.5	-1.5	10.8	-0.8	1.1	.	.
Cn1c(=O)c2[nH]c(CCCCCCCc3nc4ccccc4[nH]3)nc2n(C)c1=O	-3.2	1.1	-7.8	30.1	-3.5	10.7	.	.
CN1/C(=C/C(=O)c2ccc(Cl)cc2)Sc2cc3c(cc21)OCO3	-12.7	16.1*	-1.4	103.4*	-29.1	0.1	-0.6	-5.3
Cc1cc(C)n(CC(=O)O)c(=O)c1[N+](=O)[O-]	-4.5	-0.9	2.4	66.0*	0.6	0.6	-10.7	-2.2
O=C(NNC1=NS(=O)(=O)c2ccccc21)c1ccc([N+](=O)[O-])cc1	22.8	3.5	-9.3	18.3	1.4	-0.7	.	.
